One assay concerns the target CDK2/Cyclin A1 (Homo sapiens, UniProt P24941). As to the kind of experiment: Inhibition of human CDK2/Cyclin A1 using histone H1 as substrate preincubated for 20 mins followed by [gamma-33P]-ATP addition measure after 120 mins by filter binding method. The class given is protein-complex assay. Summed up:
(§1)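 Compound preincubated with kinase 20 min at room temperature. Filter-binding read-out, curve-fitted IC50; mean ± SD of three independent experiments.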

For assay [1], the system named is MV4-11. As to the kind of experiment: Growth inhibition of human MV4-11 cells after 72 hrs by CellTiter-Glo assay. As to conditions: MV4-11, 72 h. Format: functional, cell-based. Summed up: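 MV4-11 cells grown in IMDM with 10% FBS, 2% L-glutamine and 1% pen/strep at 37 °C, 5% CO2. Seeded at 10000 cells/well and exposed to compound at various concentrations for 72 h. Viability read by CellTiter-Glo luminescence.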

The target in assay [2] is T1, Receptor-type tyrosine-protein kinase FLT3 (Homo sapiens, UniProt P36888).
T1 sequence (P36888 whole entry): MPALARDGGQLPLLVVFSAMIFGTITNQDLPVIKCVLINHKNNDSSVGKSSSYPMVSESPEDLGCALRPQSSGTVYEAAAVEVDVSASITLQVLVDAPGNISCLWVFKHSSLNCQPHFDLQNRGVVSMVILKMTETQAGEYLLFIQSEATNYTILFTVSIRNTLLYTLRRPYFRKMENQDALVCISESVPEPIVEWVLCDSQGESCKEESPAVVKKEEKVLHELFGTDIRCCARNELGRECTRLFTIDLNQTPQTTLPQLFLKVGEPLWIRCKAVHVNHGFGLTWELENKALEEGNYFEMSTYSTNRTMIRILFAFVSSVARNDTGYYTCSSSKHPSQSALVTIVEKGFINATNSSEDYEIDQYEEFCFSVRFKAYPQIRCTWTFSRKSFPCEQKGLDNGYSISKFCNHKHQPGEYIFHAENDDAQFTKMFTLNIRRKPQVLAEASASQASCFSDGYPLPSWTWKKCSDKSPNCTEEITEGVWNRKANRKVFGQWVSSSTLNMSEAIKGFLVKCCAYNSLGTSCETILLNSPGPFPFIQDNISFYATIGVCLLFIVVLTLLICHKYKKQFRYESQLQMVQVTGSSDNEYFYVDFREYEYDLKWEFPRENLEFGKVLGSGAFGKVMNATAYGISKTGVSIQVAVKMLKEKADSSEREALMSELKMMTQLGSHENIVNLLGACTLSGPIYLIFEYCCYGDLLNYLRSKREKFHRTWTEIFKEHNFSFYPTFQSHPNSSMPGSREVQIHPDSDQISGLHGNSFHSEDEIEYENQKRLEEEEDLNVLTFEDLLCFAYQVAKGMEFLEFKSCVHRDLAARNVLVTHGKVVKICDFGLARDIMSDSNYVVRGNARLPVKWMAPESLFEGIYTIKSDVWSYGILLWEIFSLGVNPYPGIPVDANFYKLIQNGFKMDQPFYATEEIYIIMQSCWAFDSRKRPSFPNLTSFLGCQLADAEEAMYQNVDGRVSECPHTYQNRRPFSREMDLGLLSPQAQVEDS
As to the kind of experiment: Inhibition of human FLT3 using EAIYAAPFAKKK as substrate preincubated for 20 mins followed by [gamma-33P]-ATP addition measure after 120 mins by filter binding method. Summed up: as §1

Assay [3] relates to MV4-11. Nature of the assay: Growth inhibition of human MV4-11 cells at 1 uM after 72 hrs by CellTiter-Glo assay relative to control. The class given is functional. As to conditions: MV4-11, 72 h, read-out: GI. Background: Cellular ATP, detected with luciferase, serves as a proxy for viable cell number.
The target of assay [4] is Receptor-type tyrosine-protein kinase FLT3 (Homo sapiens) (UniProt P36888). Nature of the assay: Inhibition of human FLT3 assessed as residual activity at 0.123 uM using EAIYAAPFAKKK as substrate preincubated for 20 mins followed by [gamma-33P]-ATP addition measure after 120 mins by filter binding method relative to control.
The target of assay [5] is CDK2/Cyclin A1 (Homo sapiens) (UniProt P24941+P78396). Nature of the assay: Inhibition of human CDK2/Cyclin A1 assessed as residual activity at 0.123 uM using histone H1 as substrate preincubated for 20 mins followed by [gamma-33P]-ATP addition measure after 120 mins by filter binding method relative to control. Format: protein-complex assay.
Assay [6] deals with Cyclin-dependent kinase 4/cyclin D1 (Homo sapiens, UniProt P11802). As to the kind of experiment: Inhibition of human CDK4/Cyclin D1 using RB protein as substrate preincubated for 20 mins followed by [gamma-33P]-ATP addition measure after 120 mins by filter binding method. The class given is protein-complex assay. Summed up: (§2)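 Compound preincubated with kinase 20 min at room temperature. Reaction started with 10 μM [γ-33P]ATP and run 120 min at 25°C. Filter-binding read-out, curve-fitted IC50; mean ± SD of three independent experiments.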
Sequence of Cyclin-dependent kinase 4/cyclin D1 (P11802 whole entry): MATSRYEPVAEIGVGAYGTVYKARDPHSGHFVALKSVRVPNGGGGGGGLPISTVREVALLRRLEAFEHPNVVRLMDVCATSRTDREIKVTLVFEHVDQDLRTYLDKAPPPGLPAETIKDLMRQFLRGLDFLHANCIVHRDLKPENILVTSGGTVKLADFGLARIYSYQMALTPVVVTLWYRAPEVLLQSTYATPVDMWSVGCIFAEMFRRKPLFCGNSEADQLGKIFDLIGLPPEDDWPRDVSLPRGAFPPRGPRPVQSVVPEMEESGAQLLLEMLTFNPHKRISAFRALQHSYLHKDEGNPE
Sequence of Cyclin-dependent kinase 4/cyclin D1 (P24385 whole entry, further chain): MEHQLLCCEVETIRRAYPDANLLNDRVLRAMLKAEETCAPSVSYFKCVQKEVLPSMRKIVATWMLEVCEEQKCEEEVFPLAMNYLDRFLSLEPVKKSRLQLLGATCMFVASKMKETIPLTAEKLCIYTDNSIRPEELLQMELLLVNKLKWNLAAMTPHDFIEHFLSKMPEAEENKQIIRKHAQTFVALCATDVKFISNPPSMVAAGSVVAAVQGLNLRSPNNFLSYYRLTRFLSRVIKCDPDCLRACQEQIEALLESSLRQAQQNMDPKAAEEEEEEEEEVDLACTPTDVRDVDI

A further assay deals with CDK6/cyclin D1 (Homo sapiens, UniProt Q00534). Nature of the assay: Inhibition of human CDK6/Cyclin D1 using RB protein as substrate preincubated for 20 mins followed by [gamma-33P]-ATP addition measure after 120 mins by filter binding method. The class given is protein-complex assay. Summed up: as §2
Sequence of CDK6/cyclin D1 (P24385 whole entry): as the sequence (P24385 whole entry, further chain) above
Sequence of CDK6/cyclin D1 (Q00534 whole entry): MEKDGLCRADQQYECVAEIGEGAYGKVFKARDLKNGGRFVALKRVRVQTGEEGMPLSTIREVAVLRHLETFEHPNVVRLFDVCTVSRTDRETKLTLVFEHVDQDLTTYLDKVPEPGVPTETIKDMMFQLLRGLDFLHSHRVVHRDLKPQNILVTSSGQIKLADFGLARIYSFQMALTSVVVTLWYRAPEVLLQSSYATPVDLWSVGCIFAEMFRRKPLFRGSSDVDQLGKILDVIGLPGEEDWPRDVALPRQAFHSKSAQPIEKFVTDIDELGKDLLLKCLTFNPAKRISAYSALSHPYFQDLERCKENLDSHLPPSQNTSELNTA

By IC50 is commonly meant the concentration at which inhibition is half-maximal. High values mean lower potency, low ones higher potency.

Turning to `O=C(Nc1ccc(CN2CCOCC2)cc1)c1n[nH]cc1Nc1ncnc2[nH]ccc12`, the IC50 on CDK2/Cyclin A1 came out at 7.25 nM; in the assay with MV4-11 [1], 21 nM; in assay [2], 2.06 nM.

Take `CN1CCN(Cc2ccc(NC(=O)c3n[nH]cc3Nc3ccnc4ccc(Br)cc34)cc2)CC1`: the inhibition of growth at 1 µM in the assay with MV4-11 [3] came out at 97.2%. The IC50 at CDK2/Cyclin A1 was found to be 5.74 nM; in assay [2], 4.84 nM.

Regarding `CCc1cc2c(Nc3c[nH]nc3C(=O)Nc3ccc(CN4CCOCC4)cc3)ncnc2s1`, the IC50 on CDK2/Cyclin A1 was found to be 3.3 nM; in the assay on MV4-11 [1] it was 34 nM; in assay [2], 1.56 nM.

For the compound `Cc1csc2ncnc(Nc3c[nH]nc3C(=O)Nc3ccc(CN4CCN(C)CC4)cc3)c12`, the IC50 at CDK2/Cyclin A1 came out at 4.49 nM; in assay [2] it was 0.167 nM.

Take `Cc1csc2ncnc(Nc3c[nH]nc3C(=O)Nc3ccc(CN4CCOCC4)cc3)c12`: the figures for the IC50 (at CDK2/Cyclin A1; in the assay on MV4-11 [1]; in assay [2]) were 1.08 nM, 11 nM and 1.37 nM, respectively.

On to `CN1CCN(Cc2ccc(NC(=O)c3n[nH]cc3Nc3nccc4ccccc34)cc2)CC1`, for which the Activity in assay [4] turned out to be 24.5%; in assay [5] it was 60.5%.

Take `CC(C)c1cc2c(Nc3c[nH]nc3C(=O)Nc3ccc(CN4CCOCC4)cc3)ncnc2s1`: the results for the IC50 (at CDK2/Cyclin A1; with MV4-11 [1]; in assay [2]) were 9.85 nM, 15 nM and 7.63 nM, respectively.

In the case of `CN1CCCN(Cc2ccc(NC(=O)c3n[nH]cc3Nc3ncnc4sccc34)cc2)CC1`, the values for the IC50 (at CDK2/Cyclin A1; in assay [2]) were 3.03 nM and 0.32 nM, respectively.

Regarding `CCc1cc2c(Nc3c[nH]nc3C(=O)Nc3ccc(CN4CCN(C)CC4)cc3)ncnc2s1`, the IC50 was found to be 1.87 nM at CDK2/Cyclin A1 and 0.101 nM in assay [2].

Take `CC(C)c1cc2c(Nc3c[nH]nc3C(=O)Nc3ccc(CN4CCN(C)CC4)cc3)ncnc2s1`: the IC50 at CDK2/Cyclin A1 came out at 3.89 nM; in assay [2] it was 2.31 nM.

Turning to `COc1ccc2ncnc(Nc3c[nH]nc3C(=O)Nc3ccc(CN4CCOCC4)cc3)c2c1`, in the assay on MV4-11 [3], the inhibition of growth at 1 µM was determined as 53.1%. Also, the figures for the IC50 (at CDK2/Cyclin A1; in assay [2]) were 29.8 nM and 3.78 nM, respectively.

Take `O=C(Nc1ccc(CN2CCOCC2)cc1)c1n[nH]cc1Nc1ncnc2ccsc12`: the IC50 on CDK2/Cyclin A1 is 11.6 nM; in the assay on MV4-11 [1] it was 35 nM; in assay [2] it was 6.15 nM.

As to `COc1ccc2nccc(Nc3c[nH]nc3C(=O)Nc3ccc(CN4CCN(C)CC4)cc3)c2c1`, the values for the Activity in assay [4] and in assay [5] were 10.4% and 32.5%, respectively. Further, the inhibition of growth at 1 µM with MV4-11 [3] came to 64.4%.

For `O=C(Nc1ccc(CN2CCOCC2)cc1)c1n[nH]cc1Nc1cc(C(F)(F)F)nc2ccccc12`, the Activity in assay [4] stood at 83.2%; in assay [5], 99.7%. The inhibition of growth at 1 µM in the assay with MV4-11 [3] was 4.7%.

Consider `O=C(Nc1ccc(CN2CCOCC2)cc1)c1n[nH]cc1Nc1ccnc2ccccc12`, for which the Activity in assay [4] was 40.8%; in assay [5], 57.7%. Besides, the inhibition of growth at 1 µM with MV4-11 [3] turned out to be 42%.

`COc1ccc2c(Nc3c[nH]nc3C(=O)Nc3ccc(CN4CCN(C)CC4)cc3)ccnc2c1`: the inhibition of growth at 1 µM in the assay with MV4-11 [3] came to 22.6%. For the same compound, the IC50 at CDK2/Cyclin A1 worked out at 697 nM; in assay [2] it was 197 nM.

With `O=C(Nc1ccc(CN2CCOCC2)cc1)c1n[nH]cc1Nc1ccnc2ccc(Br)cc12`, the inhibition of growth at 1 µM in the assay on MV4-11 [3] was 93.7%. In addition, the IC50 came out at 24.1 nM at CDK2/Cyclin A1 and 16.9 nM in assay [2].

Turning to `Cc1sc2ncnc(Nc3c[nH]nc3C(=O)Nc3ccc(CN4CCOCC4)cc3)c2c1C`, the figures for the IC50 (at CDK2/Cyclin A1; in the assay on MV4-11 [1]; in assay [2]) were 7.34 nM, 30 nM and 3.52 nM, respectively.

As to `CCN(CC)Cc1ccc(NC(=O)c2n[nH]cc2Nc2ncnc3sccc23)cc1`, the 50% inhibitory concentration (IC50) at CDK2/Cyclin A1 came to 1.59 nM; in assay [2], 5.36 nM.

Regarding `O=C(Nc1ccc(CN2CCOCC2)cc1)c1n[nH]cc1Nc1ncnc2ccccc12`, the figures for the IC50 (at CDK2/Cyclin A1; in the assay with MV4-11 [1]; in assay [2]) were 5.3 nM, 23 nM and 0.588 nM, respectively.

Consider `CN1CCN(Cc2ccc(NC(=O)c3n[nH]cc3Nc3ccnc4ccccc34)cc2)CC1`, for which the Activity in assay [4] was determined as 27.7%; in assay [5] it was 26.5%. Besides, the inhibition of growth at 1 µM in the assay with MV4-11 [3] stood at 98.8%.

Consider `O=C(Nc1ccc(CN2CCOCC2)cc1)c1n[nH]cc1Nc1nc(Cl)nc2ccccc12`, for which, in the assay on MV4-11 [3], the inhibition of growth at 1 µM was determined as 91.1%. Moreover, the values for the concentration for half-maximal inhibition (IC50) (on CDK2/Cyclin A1; in assay [2]) were 58.6 nM and 0.958 nM, respectively.

On to `CCN(CC)Cc1ccc(NC(=O)c2n[nH]cc2Nc2ncnc3[nH]ccc23)cc1`, for which the IC50 on CDK2/Cyclin A1 was determined as 13.6 nM; in assay [2], 0.13 nM.

Regarding `CN1CCN(Cc2ccc(NC(=O)c3n[nH]cc3Nc3ncnc4ccsc34)cc2)CC1`, the IC50 came out at 9.32 nM on CDK2/Cyclin A1; 3.1 nM in assay [6]; 4.11 nM on CDK6/cyclin D1; 23 nM in the assay on MV4-11 [1]; 0.47 nM in assay [2].

For the compound `CN1CCN(Cc2ccc(NC(=O)c3n[nH]cc3Nc3ncnc4occc34)cc2)CC1`, in the assay on MV4-11 [3], the inhibition of growth at 1 µM came out at 94.7%. The IC50 is 16.5 nM on CDK2/Cyclin A1, 5.67 nM in assay [6], 5.09 nM at CDK6/cyclin D1 and 2.56 to 2.65 nM in assay [2].

As for `O=C(Nc1c[nH]nc1C(=O)Nc1ccc(CN2CCOCC2)cc1)c1ccccc1`, the IC50 on CDK2/Cyclin A1 amounted to 318 nM; in the assay on MV4-11 [1] it was 450 nM; in assay [2] it was 42.6 nM.

Regarding `O=C(Nc1ccc(CN2CCOCC2)cc1)c1n[nH]cc1Nc1nccc2ccccc12`, in the assay with MV4-11 [3], the inhibition of growth at 1 µM was 50.4%. Besides, the IC50 worked out at 287 nM on CDK2/Cyclin A1 and 42.4 nM in assay [2].

For the compound `Cc1sc2ncnc(Nc3c[nH]nc3C(=O)Nc3ccc(CN4CCN(C)CC4)cc3)c2c1C`, the IC50 stood at 1.9 nM at CDK2/Cyclin A1 and 0.576 nM in assay [2].

With `Cc1cc2c(Nc3c[nH]nc3C(=O)Nc3ccc(CN4CCN(C)CC4)cc3)ncnc2s1`, the IC50 in assay [2] stood at 0.384 nM.

In the case of `O=C(Nc1ccc(CNC2CC2)cc1)c1n[nH]cc1Nc1ncnc2sccc12`, the half-maximal inhibitory concentration (IC50) worked out at 2.05 nM at CDK2/Cyclin A1 and 1.05 nM in assay [2].

As to `COc1ccc2c(Nc3c[nH]nc3C(=O)Nc3ccc(CN4CCOCC4)cc3)ccnc2c1`, the inhibition of growth at 1 µM with MV4-11 [3] turned out to be 22.2%. Besides, the Activity in assay [5] stood at 75%. The IC50 in assay [2] came to 97.4 nM.

For `CN1CCN(Cc2ccc(NC(=O)c3n[nH]cc3Nc3ncnc4ccccc34)cc2)CC1`, the results for the IC50 (at CDK2/Cyclin A1; in assay [2]) were 8.27 nM and 3.17 nM, respectively.
